In ChEMBL document CHEMBL2311522, “Design, synthesis and biological evaluation of novel aliphatic amido/sulfonamido-quaternary ammonium salts as antitumor agents” (2013):
Activity calls are given as the source filed them. No cut-off for these calls is given here.

Legend:
NUGC-3 = experiment: Growth inhibition of human NUGC3 cells by SRB assay; assay type: functional
[1] = molecular target: Rho-related GTP-binding protein RhoB (Homo sapiens) (UniProt P62745); experiment: Transactivation of RhoB (unknown origin) transfected in human HeLa cells at 5 uM by dual luciferase reporter gene assay; assay type: cell-based
Chain of Rho-related GTP-binding protein RhoB (Homo sapiens) (P62745 whole entry): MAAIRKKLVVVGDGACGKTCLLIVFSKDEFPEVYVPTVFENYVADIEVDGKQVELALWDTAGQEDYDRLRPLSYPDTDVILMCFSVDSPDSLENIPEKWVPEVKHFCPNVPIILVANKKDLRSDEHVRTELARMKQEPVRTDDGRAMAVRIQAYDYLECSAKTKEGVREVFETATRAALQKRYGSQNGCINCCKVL
Method in brief: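 HeLa cells at 75–90% confluency were transiently cotransfected with a pGL2-RhoB-firefly luciferase promoter construct, then exposed to compounds. RhoB promoter activation was read as luciferase activity with a dual-luciferase reporter system. NSC126188 and perifosine, each at the same concentration as the compounds, served as positive controls.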

MDA-MB-231 = experiment: Growth inhibition of human MDA-MB-231 cells by SRB assay; assay type: functional
PC-3 = experiment: Growth inhibition of human PC3 cells by SRB assay; assay type: functional
NCI-H23 = experiment: Growth inhibition of human NCI-H23 cells by SRB assay; assay type: functional
HCT-15 = experiment: Growth inhibition of human HCT15 cells by SRB assay; assay type: functional
ACHN = experiment: Growth inhibition of human ACHN cells by SRB assay; assay type: functional

Compound | GI50 (NUGC-3) | Activity [1] | GI50 (MDA-MB-231) | GI50 (PC-3) | GI50 (NCI-H23) | GI50 (HCT-15) | GI50 (ACHN)
CCCCCCCCCCCCCCCCCCCC(=O)N1CCC[N+](C)(C)CC1 | 360 nM | Active | 2220 nM | inactive | 3840 nM | 990 nM | 2780 nM
CCCCCCCCCCCCCCCC(=O)N1CC[N+](C)(C)CC1 | 290 nM | Active | – | 480 nM | – | 580 nM | –
CCCCCCCCCCCCCCCCCCCC(=O)Nc1ccc([N+](C)(C)C)cc1 | 1280 nM | – | 3680 nM | 1630 nM | 1930 nM | 3020 nM | 1760 nM
CCCCCCCCCCCCCCCC(=O)N1CCC[N+](C)(Cc2cccc(OC(F)(F)F)c2)CC1 (stereo not given) | 870 nM | – | 1340 nM | 630 nM | 1450 nM | inactive | 1930 nM
CCCCCCCCCCCCCCCC(=O)Nc1ccc([N+](C)(C)C)cc1 | 700 nM | – | 2830 nM | 790 nM | 1800 nM | 2370 nM | 3150 nM
CCCCCCCCCCCCCCCC(=O)N1CCC[N+](C)(C)CC1 | 210 nM | Active | 940 nM | 400 nM | 2380 nM | 930 nM | 400 nM
CCCCCCCCCCCCCCCCCCOP(=O)([O-])OC1CC[N+](C)(C)CC1 [PERIFOSINE] | 540 nM | – | – | 440 nM | – | – | –
CCCCCCCCCCCCCCCCCC(=O)Nc1ccc([N+](C)(C)C)cc1 | 410 nM | – | 4340 nM | 1200 nM | 3290 nM | 1220 nM | 1870 nM
CCCCCCCCCCCCS(=O)(=O)Nc1ccc([N+](C)(C)C)cc1 | 1210 nM | – | inactive | 1020 nM | 3940 nM | inactive | 4500 nM
CCCCCCCCCCCCCCCCS(=O)(=O)N1CCC[N+](C)(C)CC1 | 380 nM | Active | 590 nM | 400 nM | 3400 nM | 770 nM | 2010 nM
CCCCCCCCCCCCCC(=O)N1CCC[N+](C)(C)CC1 | 80 nM | Active | 980 nM | 360 nM | 1360 nM | 1700 nM | 490 nM
CCCCCCCCCCCCCC(=O)N1CCC[N+](C)(CC)CC1 (stereo not given) | 220 nM | Active | 680 nM | 270 nM | 1180 nM | 1860 nM | 1610 nM
CCCCCCCCCCCCCCS(=O)(=O)Nc1ccc([N+](C)(C)C)cc1 | 1740 nM | – | 4540 nM | 900 nM | 730 nM | 3380 nM | inactive
CCCCCCCCCCCCCCCCCC(=O)N1CCC[N+](C)(C)CC1 | 260 nM | – | 670 nM | 240 nM | 1160 nM | 400 nM | 570 nM
CCCCCCCCCCCCCC(=O)N1CCC[N+](C)(Cc2cccc([N+](=O)[O-])c2)CC1 (stereo not given) | 460 nM | Active | 710 nM | 180 nM | 890 nM | inactive | 820 nM
CCCCCCCCCCCCCC(=O)N1CCC[N+](C)(Cc2ccccc2)CC1 (stereo not given) | 310 nM | Active | 1160 nM | 450 nM | 1070 nM | inactive | 1000 nM
CCCCCCCCCCCCCCS(=O)(=O)N1CCC[N+](C)(C)CC1 | 250 nM | Active | 830 nM | 620 nM | 800 nM | 380 nM | 1330 nM
CCCCCCCCCCCCCC(=O)N1CCC[N+](C)(Cc2ccc(F)cc2)CC1 (stereo not given) | 940 nM | – | 1480 nM | 450 nM | 1480 nM | inactive | 1100 nM
CCCCCCCCCCCCS(=O)(=O)N1CCC[N+](C)(C)CC1 | 240 nM | Active | 840 nM | 380 nM | 960 nM | 960 nM | 1160 nM
CCCCCCCCCCCCCC(=O)Nc1ccc([N+](C)(C)C)cc1 | 740 nM | – | 3560 nM | 540 nM | 4140 nM | 1360 nM | 4540 nM
C=CC[N+]1(C)CCCN(C(=O)CCCCCCCCCCCCC)CC1 (stereo not given) | 260 nM | Active | 450 nM | 180 nM | 280 nM | inactive | 440 nM
